Reference: ChEMBL document CHEMBL1123965, “Substituted 1,3,4-thiadiazoles with anticonvulsant activity. 4. Amidines” (J Med Chem, 1988)

Experiments:
[1] = test system: Mus musculus; experiment: Anticonvulsant activity in mouse maximal electroshock test 1 hr following p.o. administration.; type: functional; settings: po
Procedure, shortened: (§1)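 Male BKW mice (LACA origin), 18–22 g; compound dissolved or suspended in 2% Tween 80 in distilled water, given po, tested 1 h later. Corneal electrodes delivered 4-ms pulses, 50 Hz, 80 V for 0.3 s. End point was block of hind limb tonic seizure; ED50 with limits from probit analysis (Bliss computerized method).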

[2] = The dose at which 50% of the mouse fell off the rotarod; type: ADME, organism-based; settings: in vivo
Procedure, shortened: (§2)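 Male BKW mice (18–22 g), trained beforehand to stay on a 3-cm-diameter rod turning at 16 rpm; dosed po in 2% Tween 80/water and tested 1 h later. TD50 (dose at which half fall off) by probit analysis. Sedation, ataxia, loss of righting reflex and death noted by visual observation after oral dosing.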

[3] = test system: Mus musculus; experiment: Anticonvulsant activity in mouse maximal metrazole seizure test 1 hr following p.o. administration.; type: functional; settings: po
Procedure, shortened: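 Male BKW mice (LACA origin), 18–22 g, dosed orally with compound in 2% Tween 80/distilled water (solution or suspension). Leptazol 120 mg/kg ip given 1 h after oral dose to provoke maximal seizures. ED50 with limits obtained by Bliss probit analysis.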

[4] = test system: Mus musculus; experiment: Anticonvulsant activity in mice (1h after dosing, po) was determined by maximal electroshock test; type: functional; procedure, shortened: as §1
[5] = test system: Mus musculus; experiment: The dose at which 50% of the mouse fell off the rotarod; Sedative at 100 mg/kg; type: ADME, organism-based; design: dose 100 mg/kg; settings: in vivo; procedure, shortened: as §2
[6] = test system: Mus musculus; experiment: The dose at which 50% of the mouse fell off the rotarod; Toxic at 200 mg/kg; type: toxicity, organism-based; design: dose 200 mg/kg; settings: in vivo; procedure, shortened: as §2
[7] = test system: Mus musculus; experiment: The dose at which 50% of the mouse fell off the rotarod; Sedative at 142 mg/kg; type: ADME, organism-based; design: dose 142 mg/kg; settings: in vivo; procedure, shortened: as §2
[8] = organism: Mus musculus; experiment: Lethal dose was determined; type: toxicity, organism-based; settings: in vivo
Procedure, shortened: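 Male BKW mice (LACA origin, 18–22 g) were dosed orally with compound dissolved or suspended in 2% Tween 80 in distilled water. Before anticonvulsant testing, animals were observed visually for sedation, ataxia, loss of righting reflex and death. The value is reported in the rotorod column, which was read 1 h after oral dosing.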

Row | SMILES | ED50 [1] | TD50 [2] | ED50 [3] | other results
1 | CC(=N)Nc1nnc(-c2ccccc2C(F)(F)F)s1 | 18 mg/kg | ~80 mg/kg | 19 mg/kg | –
2 | CC(=N)Nc1nnc(-c2ccccc2-c2ccccc2)s1 | – | > 100 mg/kg | – | –
3 | CCCC/N=C(/C)Nc1nnc(-c2ccccc2C)s1 | 48 mg/kg | > 100 mg/kg | 46 mg/kg | –
4 | CC(=N)Nc1nnc(-c2ccccc2C)s1 | – | – | 78 mg/kg | ED50 [4]: 200 mg/kg; TD50 [5]: Sedative at 100 mg/kg
5 | CC(=N)Nc1nnc(Cc2ccccc2)s1 | 31 mg/kg | 200 mg/kg | 50 mg/kg | –
6 | CCCC/N=C(\Nc1nnc(-c2ccccc2-c2ccccc2)s1)C(C)C | > 200 mg/kg | – | > 100 mg/kg | –
7 | C/C(=N/Cc1ccccc1)Nc1nnc(-c2ccccc2C)s1 | 86 mg/kg | > 200 mg/kg | 102 mg/kg | –
8 | Cc1ccccc1-c1nnc(C2=NCCN2)s1 | > 100 mg/kg | – | > 200 mg/kg | –
9 | CCCC/N=C(/C)Nc1nnc(-c2ccccc2-c2ccccc2)s1 | 121 mg/kg | > 200 mg/kg | 90 mg/kg | –
10 | CCCC/N=C(\N)c1nnc(-c2ccccc2C)s1 | > 200 mg/kg | – | ~142 mg/kg | TD50 [6]: Toxic at 200 mg/kg
11 | C/C(=N\c1nnc(-c2ccccc2C)s1)N1CCOCC1 | 108 mg/kg | – | 148 mg/kg | TD50 [7]: Sedative at 142 mg/kg
12 | c1ccc(-c2ccccc2-c2nnc(C3=NCCN3)s2)cc1 | 103 mg/kg | – | 77 mg/kg | LD30 [8]: 200 mg/kg
13 | CCCC/N=C(/Cc1ccccc1)Nc1nnc(-c2ccccc2C(F)(F)F)s1 | > 200 mg/kg | – | > 100 mg/kg | –
14 | N=C(Cc1ccccc1)Nc1nnc(Cc2ccccc2)s1 | 86 mg/kg | > 500 mg/kg | 45 mg/kg | –
15 | CCCC(=N)Nc1nnc(-c2ccccc2C(F)(F)F)s1 | 63 mg/kg | 150 mg/kg | 60 mg/kg | –
16 | Cc1ccccc1-c1nnc(/N=C/Nc2nnc(-c3ccccc3C)s2)s1 | > 200 mg/kg | – | > 200 mg/kg | –
17 | CCN(CC)/C(C)=N/c1nnc(-c2ccccc2C)s1 | 81 mg/kg | > 200 mg/kg | 84 mg/kg | –
18 | CCCC/N=C(/C)Nc1nnc(-c2ccccc2C(F)(F)F)s1 | 33 mg/kg | ~70 mg/kg | 21 mg/kg | –
